Measurements: publication PMC6221542 (Science Advances, 2018)
Entries after “also recorded” stand apart in the source; their conditions may differ. Where no end group is shown, it is not given here.

Legend:
[1] = tested on: methylated H3K9 and H3K27 peptides; experiment: Peptide microarray, chromodomain binding profile; set-up: species or system human
Procedure, shortened: (§1)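 Array of 467 unmodified and modified peptides (desalted, mass-spectrometry checked) printed in triplicate spots on glass slides and probed with chromodomain proteins. Signal intensities converted to z scores per chromodomain using all its intensities: z = (x − mean)/SD. Hierarchical clustering grouped chromodomains into three categories and peptides into six clusters by binding preference.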

H3K9me3 = settings: read-out: Kd H3K9me3; reported Kd of CBX chromodomains; cited from earlier work
SUV91 chromodomain = experiment: Peptide microarray binding, SUV91; set-up: species or system human
Procedure, shortened: as §1

Substance | binding profile toward methylated H3K9 / H3K27 peptides (in words) [1] | Kd (H3K9me3) | binding to SUV91 chromodomain (in words) (SUV91 chromodomain)
CBX2: CBX2 chromodomain, GST fusion, cloned sequence 9-66 (EQVFAAECILSKRLRKGKLEYLVKWRGWSSKHNSWEPEENILDPRLLLAFQKKEHEKE; also: GST fusion, end not given here; UniProt Q14781 9-66, looked up, fragment) | binding to both methylated H3K9 and H3K27 was confirmed; also recorded: higher H3K27 signal intensity compared with those of H3K9 | – | –
WT CBX1: WT CBX1 chromodomain, GST fusion, cloned sequence 20-73 | bound predominantly to all three methylated H3K9 peptides | 5 µM | –
[Ahx]AATASCLIC[K_Me3]YAA [methylated SIRT1 sequence] | – | – | showed binding
CBX4: CBX4 chromodomain, GST fusion, cloned sequence 8-65 (EHVFAVESIEKKRIRKGRVEYLVKWRGWSPKYNTWEPEENILDPRLLIAFQNRERQEQ; also: GST fusion, end not given here; UniProt O00257 8-65, looked up, fragment) | binding to both methylated H3K9 and H3K27 was confirmed | – | –
CBX8: CBX8 chromodomain, GST fusion, cloned sequence 8-61 (ERVFAAEALLKRRIRKGRMEYLVKWKGWSQKYSTWEPEENILDARLLAAFEERE; also: GST fusion, end not given here; UniProt Q9HC52 8-61, looked up, fragment) | binding to both methylated H3K9 and H3K27 was confirmed; also recorded: showed signals with di- and trimethylated peptides at both sites | – | –
CBX6: CBX6 chromodomain, GST fusion, cloned sequence 8-65 (ERVFAAESIIKRRIRKGRIEYLVKWKGWAIKYSTWEPEENILDSRLIAAFEQKERERE; also: GST fusion, end not given here; UniProt O95503 8-65, looked up, fragment) | binding to both methylated H3K9 and H3K27 was confirmed; also recorded: showed signals with di- and trimethylated peptides at both sites | – | –
